According to ChEMBL document CHEMBL4680235, “Structure-based discovery of novel 4-(2-fluorophenoxy)quinoline derivatives as c-Met inhibitors using isocyanide-involved multicomponent reactions” (Eur J Med Chem, 2020):

Legend:
NCI-H460 [1] = experiment: Antiproliferative activity against human NCI-H460 cells assessed as reduction in cell viability measured after 72 hrs by MTT assay; settings: NCI-H460, 72 h
HT-29 [2] = experiment: Antiproliferative activity against human HT-29 cells assessed as reduction in cell viability measured after 72 hrs by MTT assay; settings: HT-29, 72 h
MKN-45 = experiment: Antiproliferative activity against human MKN-45 cells assessed as reduction in cell viability measured after 72 hrs by MTT assay; settings: MKN-45, 72 h
MDA-MB-231 [3] = experiment: Antiproliferative activity against human MDA-MB-231 cells assessed as reduction in cell viability measured after 72 hrs by MTT assay; settings: MDA-MB-231, 72 h
[4] = target: Hepatocyte growth factor receptor (Homo sapiens, UniProt P08581); experiment: Inhibition of c-MET (unknown origin) using poly (Glu, Tyr) 4:1 as substrate measured after 30 mins by HTRF assay
NCI-H460 [5] = experiment: Potency index, ratio of foretinib IC50 to test compound IC50 for antiproliferative activity against human NCI-H460 cells; assay type: functional
HT-29 [6] = experiment: Potency index, ratio of foretinib IC50 to test compound IC50 for antiproliferative activity against human HT-29 cells; assay type: functional
MDA-MB-231 [7] = experiment: Potency index, ratio of foretinib IC50 to test compound IC50 for antiproliferative activity against human MDA-MB-231 cells; assay type: functional
[8] = target: Mast/stem cell growth factor receptor Kit (Homo sapiens, UniProt P10721); experiment: Inhibition of c-Kit (unknown origin)
Summary of the method: (§1)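 HTRF kinase assay with purified kinase protein on preloaded poly(Glu,Tyr) 4:1 substrate, 20 mg/mL. ATP at 10 mM (solution added) in buffer of 50 mM HEPES pH 7.0 with DTT, MgCl₂, MnCl₂ and 0.1% NaN₃. Compounds diluted in 1% DMSO. Reaction ran 30 min at 25 °C. Percent inhibition computed against no-enzyme (min) and full-activity (max) wells. IC50 taken from the inhibition curves.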

[9] = target: T1, Receptor-type tyrosine-protein kinase FLT3 (Homo sapiens, UniProt P36888); experiment: Inhibition of FLT3 (unknown origin)
T1 sequence (P36888 whole entry): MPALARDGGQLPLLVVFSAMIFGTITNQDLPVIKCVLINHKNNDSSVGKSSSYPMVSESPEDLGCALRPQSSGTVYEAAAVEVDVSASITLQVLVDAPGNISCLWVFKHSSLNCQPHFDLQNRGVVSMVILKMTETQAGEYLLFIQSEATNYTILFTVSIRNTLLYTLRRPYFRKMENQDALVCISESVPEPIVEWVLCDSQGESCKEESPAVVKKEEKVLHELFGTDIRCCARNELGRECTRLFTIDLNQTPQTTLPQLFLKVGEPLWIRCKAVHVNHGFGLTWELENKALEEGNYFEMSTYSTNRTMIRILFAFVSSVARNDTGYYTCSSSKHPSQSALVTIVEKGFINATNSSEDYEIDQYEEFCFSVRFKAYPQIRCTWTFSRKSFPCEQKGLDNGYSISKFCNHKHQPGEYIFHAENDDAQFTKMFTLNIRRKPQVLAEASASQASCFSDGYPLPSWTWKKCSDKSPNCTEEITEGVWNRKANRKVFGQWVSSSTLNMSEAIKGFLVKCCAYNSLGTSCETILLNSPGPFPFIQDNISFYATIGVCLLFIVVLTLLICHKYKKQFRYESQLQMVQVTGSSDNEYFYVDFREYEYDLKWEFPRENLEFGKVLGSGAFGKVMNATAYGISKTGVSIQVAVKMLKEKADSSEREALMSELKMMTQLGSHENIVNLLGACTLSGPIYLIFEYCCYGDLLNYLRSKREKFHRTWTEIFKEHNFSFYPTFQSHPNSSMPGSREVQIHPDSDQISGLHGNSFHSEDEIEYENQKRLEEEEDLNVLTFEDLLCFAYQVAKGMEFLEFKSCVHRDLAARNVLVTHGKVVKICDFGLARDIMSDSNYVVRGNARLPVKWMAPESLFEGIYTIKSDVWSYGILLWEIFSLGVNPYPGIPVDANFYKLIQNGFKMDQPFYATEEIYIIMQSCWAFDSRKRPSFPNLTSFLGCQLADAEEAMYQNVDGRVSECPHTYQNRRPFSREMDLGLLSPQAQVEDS

[10] = target: Macrophage-stimulating protein receptor (Homo sapiens, UniProt Q04912); experiment: Inhibition of Ron (unknown origin); summary of the method: as §1
[11] = target: Vascular endothelial growth factor receptor 2 (Homo sapiens, UniProt P35968); experiment: Inhibition of VEGFR2 (unknown origin)
[12] = target: Vascular endothelial growth factor receptor 3 (Homo sapiens, UniProt P35916); experiment: Inhibition of Flt4 (unknown origin); summary of the method: as §1
[13] = target: Epidermal growth factor receptor (Homo sapiens, UniProt P00533); experiment: Inhibition of EGFR (unknown origin); summary of the method: as §1
NCI-H460 [14] = experiment: Antiproliferative activity against human NCI-H460 cells assessed as reduction in cell viability hrs by MTT assay; assay type: functional, cell-based; settings: TDE = time-dependent effect

Sequence of Hepatocyte growth factor receptor (P08581 whole entry): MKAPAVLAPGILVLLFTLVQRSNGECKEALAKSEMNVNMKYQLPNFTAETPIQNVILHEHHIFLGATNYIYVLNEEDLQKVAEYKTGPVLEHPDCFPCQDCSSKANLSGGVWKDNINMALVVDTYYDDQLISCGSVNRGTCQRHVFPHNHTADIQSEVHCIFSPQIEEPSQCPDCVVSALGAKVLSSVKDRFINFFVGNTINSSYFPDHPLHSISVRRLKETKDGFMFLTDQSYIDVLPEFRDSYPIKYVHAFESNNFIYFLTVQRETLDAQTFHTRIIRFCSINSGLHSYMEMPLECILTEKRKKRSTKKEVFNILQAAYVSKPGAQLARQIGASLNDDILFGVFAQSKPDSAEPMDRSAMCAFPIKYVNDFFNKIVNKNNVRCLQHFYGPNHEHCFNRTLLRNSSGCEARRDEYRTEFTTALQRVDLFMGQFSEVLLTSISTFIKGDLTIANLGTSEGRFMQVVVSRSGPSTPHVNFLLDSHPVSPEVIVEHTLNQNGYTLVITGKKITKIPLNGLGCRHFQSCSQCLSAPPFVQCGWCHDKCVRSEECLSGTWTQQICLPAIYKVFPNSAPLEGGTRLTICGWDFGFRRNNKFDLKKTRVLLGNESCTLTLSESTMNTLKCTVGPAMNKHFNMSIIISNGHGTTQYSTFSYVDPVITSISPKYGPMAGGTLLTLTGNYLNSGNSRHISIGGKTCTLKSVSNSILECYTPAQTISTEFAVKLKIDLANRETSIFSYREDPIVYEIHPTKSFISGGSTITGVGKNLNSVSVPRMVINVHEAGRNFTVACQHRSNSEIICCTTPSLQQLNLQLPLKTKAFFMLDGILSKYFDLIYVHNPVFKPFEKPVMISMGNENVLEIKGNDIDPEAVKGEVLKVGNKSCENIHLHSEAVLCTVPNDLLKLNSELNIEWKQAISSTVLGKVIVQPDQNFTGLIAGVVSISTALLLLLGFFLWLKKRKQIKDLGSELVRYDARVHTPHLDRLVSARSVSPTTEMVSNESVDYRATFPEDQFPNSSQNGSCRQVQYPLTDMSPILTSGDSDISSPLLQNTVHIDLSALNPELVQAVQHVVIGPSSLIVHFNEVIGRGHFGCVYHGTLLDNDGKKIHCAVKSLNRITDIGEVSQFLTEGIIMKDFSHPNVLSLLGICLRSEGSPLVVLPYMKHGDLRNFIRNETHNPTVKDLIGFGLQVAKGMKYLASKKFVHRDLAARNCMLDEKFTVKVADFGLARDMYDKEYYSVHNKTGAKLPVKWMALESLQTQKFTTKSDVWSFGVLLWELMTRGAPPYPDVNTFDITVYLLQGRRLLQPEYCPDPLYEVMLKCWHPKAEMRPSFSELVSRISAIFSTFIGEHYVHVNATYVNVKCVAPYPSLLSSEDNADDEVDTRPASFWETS
Sequence of Mast/stem cell growth factor receptor Kit (P10721 whole entry): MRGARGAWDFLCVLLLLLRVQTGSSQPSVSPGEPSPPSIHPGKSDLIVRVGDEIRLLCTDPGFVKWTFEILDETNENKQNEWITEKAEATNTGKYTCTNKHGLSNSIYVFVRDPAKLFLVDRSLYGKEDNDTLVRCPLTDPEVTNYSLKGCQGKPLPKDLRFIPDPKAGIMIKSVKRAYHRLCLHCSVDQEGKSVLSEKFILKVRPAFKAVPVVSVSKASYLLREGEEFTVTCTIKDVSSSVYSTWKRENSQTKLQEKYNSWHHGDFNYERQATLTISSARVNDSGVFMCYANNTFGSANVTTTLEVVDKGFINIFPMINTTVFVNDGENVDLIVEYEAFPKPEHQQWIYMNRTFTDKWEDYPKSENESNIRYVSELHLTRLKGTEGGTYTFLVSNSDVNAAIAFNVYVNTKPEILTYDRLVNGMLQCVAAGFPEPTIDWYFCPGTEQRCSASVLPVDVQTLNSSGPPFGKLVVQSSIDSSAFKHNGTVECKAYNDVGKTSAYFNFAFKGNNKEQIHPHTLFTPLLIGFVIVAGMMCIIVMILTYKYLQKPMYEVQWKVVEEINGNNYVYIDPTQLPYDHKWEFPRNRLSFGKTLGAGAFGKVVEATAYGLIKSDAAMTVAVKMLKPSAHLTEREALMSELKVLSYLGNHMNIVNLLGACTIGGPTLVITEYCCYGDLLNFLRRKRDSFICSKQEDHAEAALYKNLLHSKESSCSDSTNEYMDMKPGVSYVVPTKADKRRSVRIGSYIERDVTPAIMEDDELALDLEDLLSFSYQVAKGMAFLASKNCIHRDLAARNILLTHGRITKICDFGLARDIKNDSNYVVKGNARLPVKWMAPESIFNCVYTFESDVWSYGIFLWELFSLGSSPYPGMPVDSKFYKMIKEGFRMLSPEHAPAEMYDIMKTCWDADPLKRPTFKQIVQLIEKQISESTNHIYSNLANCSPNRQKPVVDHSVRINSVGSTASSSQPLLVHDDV
Sequence of Epidermal growth factor receptor (P00533 whole entry): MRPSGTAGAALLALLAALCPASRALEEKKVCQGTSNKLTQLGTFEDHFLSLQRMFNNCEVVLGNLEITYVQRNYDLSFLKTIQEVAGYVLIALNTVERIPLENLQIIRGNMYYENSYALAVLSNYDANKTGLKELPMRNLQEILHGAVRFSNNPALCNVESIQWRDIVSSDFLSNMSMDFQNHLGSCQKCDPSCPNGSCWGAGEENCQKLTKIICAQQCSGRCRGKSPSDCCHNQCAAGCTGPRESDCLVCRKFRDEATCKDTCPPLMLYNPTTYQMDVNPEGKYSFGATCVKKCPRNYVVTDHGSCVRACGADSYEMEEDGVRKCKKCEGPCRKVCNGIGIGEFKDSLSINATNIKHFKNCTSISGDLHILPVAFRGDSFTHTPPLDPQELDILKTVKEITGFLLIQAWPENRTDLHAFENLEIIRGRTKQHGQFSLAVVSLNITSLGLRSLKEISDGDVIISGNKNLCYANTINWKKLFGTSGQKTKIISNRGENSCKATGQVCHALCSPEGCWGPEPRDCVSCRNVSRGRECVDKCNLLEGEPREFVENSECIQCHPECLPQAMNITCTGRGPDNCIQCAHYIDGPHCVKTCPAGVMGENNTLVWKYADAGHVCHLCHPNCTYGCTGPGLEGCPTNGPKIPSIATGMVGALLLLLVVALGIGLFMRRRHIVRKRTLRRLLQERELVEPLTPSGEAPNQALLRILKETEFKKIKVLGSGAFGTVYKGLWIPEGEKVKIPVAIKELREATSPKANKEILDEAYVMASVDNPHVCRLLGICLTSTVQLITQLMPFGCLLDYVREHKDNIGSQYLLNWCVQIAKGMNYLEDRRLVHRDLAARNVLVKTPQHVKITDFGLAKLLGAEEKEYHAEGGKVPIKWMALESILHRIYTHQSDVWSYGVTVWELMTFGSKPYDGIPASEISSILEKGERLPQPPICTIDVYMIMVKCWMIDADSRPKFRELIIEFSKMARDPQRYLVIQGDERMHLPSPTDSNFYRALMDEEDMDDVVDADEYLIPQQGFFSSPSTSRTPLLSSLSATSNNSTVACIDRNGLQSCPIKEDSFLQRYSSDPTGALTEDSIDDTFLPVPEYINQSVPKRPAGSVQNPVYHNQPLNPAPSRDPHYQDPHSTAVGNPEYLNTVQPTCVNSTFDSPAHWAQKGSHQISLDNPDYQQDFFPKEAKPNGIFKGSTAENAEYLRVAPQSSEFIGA
Sequence of Vascular endothelial growth factor receptor 3 (P35916 whole entry): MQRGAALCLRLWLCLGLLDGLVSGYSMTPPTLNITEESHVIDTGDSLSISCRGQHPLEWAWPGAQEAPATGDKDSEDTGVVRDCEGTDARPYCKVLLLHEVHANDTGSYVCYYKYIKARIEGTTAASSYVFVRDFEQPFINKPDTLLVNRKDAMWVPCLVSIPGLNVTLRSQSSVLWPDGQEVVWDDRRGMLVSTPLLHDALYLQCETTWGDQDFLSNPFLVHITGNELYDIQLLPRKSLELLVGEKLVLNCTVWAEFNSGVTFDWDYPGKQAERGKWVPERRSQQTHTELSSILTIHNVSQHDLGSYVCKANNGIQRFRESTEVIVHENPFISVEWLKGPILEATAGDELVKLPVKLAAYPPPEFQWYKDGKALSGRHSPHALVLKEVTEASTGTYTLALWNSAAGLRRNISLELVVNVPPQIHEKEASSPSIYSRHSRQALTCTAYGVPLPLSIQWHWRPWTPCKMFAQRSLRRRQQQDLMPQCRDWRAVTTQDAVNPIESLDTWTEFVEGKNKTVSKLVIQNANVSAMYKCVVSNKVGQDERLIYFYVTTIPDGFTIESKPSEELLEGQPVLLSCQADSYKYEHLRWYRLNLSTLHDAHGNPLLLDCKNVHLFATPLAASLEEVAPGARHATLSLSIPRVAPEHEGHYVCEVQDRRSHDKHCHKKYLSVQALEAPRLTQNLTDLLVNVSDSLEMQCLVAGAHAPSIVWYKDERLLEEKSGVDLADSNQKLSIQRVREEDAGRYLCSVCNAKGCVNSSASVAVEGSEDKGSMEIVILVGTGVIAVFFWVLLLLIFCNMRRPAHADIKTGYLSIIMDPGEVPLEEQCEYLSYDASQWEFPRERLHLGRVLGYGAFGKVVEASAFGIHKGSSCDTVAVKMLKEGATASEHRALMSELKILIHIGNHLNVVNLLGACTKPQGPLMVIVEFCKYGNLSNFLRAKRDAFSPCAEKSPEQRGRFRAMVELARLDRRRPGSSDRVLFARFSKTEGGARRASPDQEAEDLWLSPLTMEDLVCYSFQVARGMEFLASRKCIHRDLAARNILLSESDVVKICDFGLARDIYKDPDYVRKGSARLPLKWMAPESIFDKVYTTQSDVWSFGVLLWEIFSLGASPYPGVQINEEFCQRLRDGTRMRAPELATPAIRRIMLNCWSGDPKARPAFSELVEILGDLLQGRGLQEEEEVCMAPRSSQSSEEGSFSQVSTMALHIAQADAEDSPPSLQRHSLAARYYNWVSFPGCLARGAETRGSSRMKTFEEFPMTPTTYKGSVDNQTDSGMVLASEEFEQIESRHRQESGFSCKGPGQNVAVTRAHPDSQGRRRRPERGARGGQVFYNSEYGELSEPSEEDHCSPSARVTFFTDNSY

| IC50 (NCI-H460 [1]) | IC50 (HT-29 [2]) | IC50 (MKN-45) | IC50 (MDA-MB-231 [3]) | Compound | further results |
| --- | --- | --- | --- | --- | --- |
| 1.29 µM | 1.92 µM | 2.39 µM | 3.21 µM | COc1cc2nccc(Oc3ccc(NC(=O)C(C)OC(=O)c4ccccc4)cc3F)c2cc1OC (stereo unspecified) | – |
| 2.68 µM | 2.96 µM | – | 3.56 µM | COc1cc2nccc(Oc3ccc(NC(=O)C(OC(=O)c4ccco4)C(C)(C)C)cc3F)c2cc1OC (stereo unspecified) | – |
| 0.21 µM | 0.24 µM | 0.38 µM | 0.44 µM | COc1cc2nccc(Oc3ccc(NC(=O)C(OC(=O)c4ccccc4F)C(C)(C)C)cc3F)c2cc1OC (stereo unspecified) | – |
| 0.48 µM | 0.56 µM | 0.75 µM | 0.9 µM | COc1cc2nccc(Oc3ccc(NC(=O)C(OC(=O)c4ccc(Br)cc4)C(C)(C)C)cc3F)c2cc1OC (stereo unspecified) | – |
| 0.78 µM | 0.9 µM | 1.12 µM | 1.56 µM | COc1cc2nccc(Oc3ccc(NC(=O)C(OC(=O)c4ccc(Cl)c(Cl)c4)C(C)(C)C)cc3F)c2cc1OC (stereo unspecified) | – |
| 6.42 µM | 6.21 µM | 7.52 µM | 8.87 µM | COc1ccc(N(C(=O)c2ccc(F)cc2)C(C(=O)Nc2ccc(Oc3ccnc4cc(OC)c(OC)cc34)c(F)c2)C(C)(C)C)cc1OC (stereo unspecified) | – |
| 0.14 µM | 0.2 µM | 0.26 µM | 0.42 µM | COc1cc2nccc(Oc3ccc(NC(=O)C(OC(=O)c4ccc(F)cc4)C(C)(C)C)cc3F)c2cc1OC (racemic) | IC50 [4]: 0.00243 µM; Ratio IC50 (NCI-H460 [5]): 1.7; Ratio IC50 (HT-29 [6]): 1.3; Ratio IC50 (MDA-MB-231 [7]): 1.6; IC50 [8]: 0.00442 µM; IC50 [9]: 0.00615 µM; IC50 [10]: 0.0186 µM; IC50 [11]: 0.295 µM; IC50 [12]: 0.54 µM; IC50 [13]: > 10 µM; Activity (NCI-H460 [14]): Tde |
| 2.46 µM | 4.02 µM | 6.39 µM | 8.24 µM | COc1cc2nccc(Oc3ccc(NC(=O)C(C)OC(=O)c4cccs4)cc3F)c2cc1OC (stereo unspecified) | – |
| 0.89 µM | 1.24 µM | 1.87 µM | 2.48 µM | CCCC(OC(=O)c1ccccc1)C(=O)Nc1ccc(Oc2ccnc3cc(OC)c(OC)cc23)c(F)c1 (stereo unspecified) | – |
| 2.06 µM | 2.45 µM | 3.95 µM | 4.45 µM | COc1cc2nccc(Oc3ccc(NC(=O)C(OC(=O)c4ccc(C(C)(C)C)cc4)C(C)(C)C)cc3F)c2cc1OC (stereo unspecified) | – |
| 0.22 µM | 0.29 µM | 0.46 µM | 0.76 µM | COc1cc2nccc(Oc3ccc(NC(=O)C(OC(=O)c4ccccc4Cl)C(C)(C)C)cc3F)c2cc1OC (stereo unspecified) | – |
| – | – | – | – | COc1cc2nccc(Oc3ccc(NC(=O)[C@@H](OC(=O)c4ccc(F)cc4)C(C)(C)C)cc3F)c2cc1OC | IC50 [4]: 0.00249 µM |
| 0.38 µM | 0.44 µM | 0.65 µM | 0.96 µM | COc1cc2nccc(Oc3ccc(NC(=O)C(NC(=O)c4ccc(F)cc4)C(C)(C)C)cc3F)c2cc1OC (stereo unspecified) | – |
| 1.84 µM | 2.16 µM | 2.87 µM | 3.52 µM | COc1cc2nccc(Oc3ccc(NC(=O)C(OC(=O)c4ccc(C(F)(F)F)cc4)C(C)(C)C)cc3F)c2cc1OC (stereo unspecified) | – |
| 10.3 µM | 15.6 µM | 20.5 µM | 17.9 µM | COc1cc2nccc(Oc3ccc(NC(=O)C(OC(=O)c4ccccc4)C4CCCCC4)cc3F)c2cc1OC (stereo unspecified) | – |
| 0.96 µM | 1.26 µM | 1.7 µM | 1.89 µM | COc1cc2nccc(Oc3ccc(NC(=O)C(OC(=O)c4cccs4)C(C)(C)C)cc3F)c2cc1OC (stereo unspecified) | – |
| 0.4 µM | 0.45 µM | 0.56 µM | 0.65 µM | COc1cc2nccc(Oc3ccc(NC(=O)C(OC(=O)c4ccccc4)C(C)(C)C)cc3F)c2cc1OC (stereo unspecified) | – |

| IC50 (NCI-H460 [1]) | IC50 (HT-29 [2]) | IC50 (MKN-45) | IC50 (MDA-MB-231 [3]) | Compound | further results |
| --- | --- | --- | --- | --- | --- |
| 1.3 µM | 1.45 µM | 1.58 µM | 1.7 µM | COc1cc2nccc(Oc3ccc(NC(=O)C(N(C(=O)c4ccc(F)cc4)C(C)(C)C)C(C)(C)C)cc3F)c2cc1OC (stereo unspecified) | – |
| 2.7 µM | 3.03 µM | 3.87 µM | 4.92 µM | COc1cc2nccc(Oc3ccc(NC(=O)C(OC(=O)c4cc(OC)c(OC)c(OC)c4)C(C)(C)C)cc3F)c2cc1OC (stereo unspecified) | – |
| 0.26 µM | 0.3 µM | 0.54 µM | 0.49 µM | COc1cc2nccc(Oc3ccc(NC(=O)C(OC(=O)c4cccc(F)c4)C(C)(C)C)cc3F)c2cc1OC (stereo unspecified) | – |
| 15.2 µM | 24.6 µM | 28.2 µM | – | COc1cc2nccc(Oc3ccc(NC(=O)C(C)OC(=O)C4CCCC4)cc3F)c2cc1OC (stereo unspecified) | – |
| 22.4 µM | 25.6 µM | – | – | COc1cc2nccc(Oc3ccc(NC(=O)C(OC(=O)c4ccccc4)c4ccccc4)cc3F)c2cc1OC (stereo unspecified) | – |
| 7.56 µM | 9.27 µM | 11.5 µM | 14 µM | COc1cc2nccc(Oc3ccc(NC(=O)C(N(C(=O)c4ccc(F)cc4)c4ccccc4)C(C)(C)C)cc3F)c2cc1OC (stereo unspecified) | – |
| 0.2 µM | 0.24 µM | 0.32 µM | 0.48 µM | COc1cc2nccc(Oc3ccc(NC(=O)C(OC(=O)c4ccc(Cl)cc4)C(C)(C)C)cc3F)c2cc1OC (stereo unspecified) | – |
| 1.25 µM | 1.54 µM | 1.86 µM | 2.58 µM | COc1ccc(C(=O)OC(C(=O)Nc2ccc(Oc3ccnc4cc(OC)c(OC)cc34)c(F)c2)C(C)(C)C)cc1 (stereo unspecified) | – |
| 0.47 µM | 0.52 µM | 0.68 µM | 0.86 µM | CCCCN(C(=O)c1ccc(F)cc1)C(C(=O)Nc1ccc(Oc2ccnc3cc(OC)c(OC)cc23)c(F)c1)C(C)(C)C (stereo unspecified) | – |
| 4.34 µM | 5.35 µM | 6.65 µM | 8.48 µM | COc1cc2nccc(Oc3ccc(NC(=O)C(N(C(=O)c4ccc(F)cc4)C4CCCCC4)C(C)(C)C)cc3F)c2cc1OC (stereo unspecified) | – |
| 0.78 µM | 0.85 µM | 1.08 µM | 1.42 µM | COc1cc2nccc(Oc3ccc(NC(=O)C(OC(=O)c4ccc(C)cc4)C(C)(C)C)cc3F)c2cc1OC (stereo unspecified) | – |
| 8.42 µM | 10.2 µM | 12.4 µM | 14.8 µM | COc1cc2nccc(Oc3ccc(NC(=O)C(N(C(=O)c4ccc(F)cc4)c4ccc(F)cc4)C(C)(C)C)cc3F)c2cc1OC (stereo unspecified) | – |
| 9.43 µM | 11.6 µM | 15.7 µM | 13.3 µM | COc1cc2nccc(Oc3ccc(NC(=O)C(C)OC(=O)c4ccc5ccccc5c4)cc3F)c2cc1OC (stereo unspecified) | – |
| 0.31 µM | 0.39 µM | 0.6 µM | 0.86 µM | COc1cc2nccc(Oc3ccc(NC(=O)C(OC(=O)c4cccc(Cl)c4)C(C)(C)C)cc3F)c2cc1OC (stereo unspecified) | – |
| 11.6 µM | 9.27 µM | 11.5 µM | 14 µM | COc1cc2nccc(Oc3ccc(NC(=O)C(OC(=O)C4CCCC4)C(C)(C)C)cc3F)c2cc1OC (stereo unspecified) | – |
| – | – | – | – | COc1cc2nccc(Oc3ccc(NC(=O)[C@H](OC(=O)c4ccc(F)cc4)C(C)(C)C)cc3F)c2cc1OC | IC50 [4]: 0.00256 µM |
| 3.34 µM | 4.38 µM | – | 6.75 µM | COc1cc2nccc(Oc3ccc(NC(=O)C(OC(=O)c4ccc5ccccc5c4)C(C)(C)C)cc3F)c2cc1OC (stereo unspecified) | – |
